Reference: ChEMBL document CHEMBL4811250, “Discovery and Optimization of 2H-1λ2-Pyridin-2-one Inhibitors of Mutant Isocitrate Dehydrogenase 1 for the Treatment of Cancer” (J Med Chem, 2021)
≈ marks a conversion by molar mass, not a printed value. Where “and” joins values, the source holds several entries; their conditions need not be identical. Identical values can stand only once.

Assays:
[1] = system: Isocitrate dehydrogenase [NADP] cytoplasmic (Homo sapiens), O75874 [R132H]; assay: Inhibition of IDH1 R132H mutant (unknown origin) assessed as reduction in NADPH consumption using alpha-KG as substrate at 38 uM incubated for 5 mins by diaphorase/resazurin-coupled system relative to control
[2] = Permeability of compound at pH 7.4 by PAMPA assay; assay type: ADME; details: for Papp: read-out: permeability
Procedure, shortened: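 Stirring double-sink PAMPA using a lipid/dodecane membrane tuned for GI passive permeability, pH 7.4 on donor and acceptor sides. Compound at 0.05 mM (0.5% DMSO), 30 min permeation at room temperature with donor stirring. Donor and acceptor concentrations read by UV plate reader.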

[3] = Kinetic solubility of the compound in pH 7.4 phosphate buffer measured after 6 hrs by UV spectroscopy; assay type: physicochemical; details: read-out: Kinetic_solubility
[4] = target: Isocitrate dehydrogenase [NADP] cytoplasmic (Homo sapiens, UniProt O75874, R132H); assay: Inhibition of IDH1 R132H mutant (unknown origin) assessed as reduction in NADPH consumption using alpha-KG as substrate incubated for 5 mins by diaphorase/resazurin-coupled system
[5] = system: Isocitrate dehydrogenase [NADP] cytoplasmic (Homo sapiens), O75874 [R132C]; assay: Inhibition of IDH1 R132C mutant (unknown origin) assessed as reduction in NADPH consumption using alpha-KG as substrate at 38 uM incubated for 5 mins by diaphorase/resazurin-coupled system relative to control
[6] = Metabolic stability in rat liver microsomes assessed as half life incubated for 15 mins by high resolution LC/MS analysis; assay type: ADME, Microsome; details: 0.25 h
Procedure, shortened: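 Rat liver microsomes (0.5 mg/mL protein) with 1.0 μM compound and NADPH regenerating system in 100 mM phosphate pH 7.4, 15 min at 37 °C. Quenched with acetonitrile containing albendazole internal standard. Percent remaining measured by high-resolution LC/MS.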

[7] = system: Isocitrate dehydrogenase [NADP] cytoplasmic (Homo sapiens), O75874 [R132H]; assay: Inhibition of IDH1 R132H mutant (unknown origin) expressed in human U87 cells assessed as R-2-hydroxyglutarate production at 100 nM after 48 hrs by LC-MS analysis; assay type: cell-based; design: scale not given: the % may be the effect or the level left
Procedure, shortened: (§1)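 U87-R132H cells (8000/well, DMEM high glucose, 10% FBS) were seeded, cultured overnight at 37 °C and 5% CO2, then given compound or DMSO. After 48 h, 2-HG secreted into the medium was measured by RapidFire LC-MS. Cell viability was checked by CellTiter-Glo.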

[8] = system: Isocitrate dehydrogenase [NADP] cytoplasmic (Homo sapiens), O75874 [R132H]; assay: Inhibition of IDH1 R132H mutant (unknown origin) expressed in human U87 cells assessed as R-2-hydroxyglutarate production at 500 nM after 48 hrs by LC-MS analysis; assay type: cell-based; design: scale not given: the % may be the effect or the level left; procedure, shortened: as §1
[9] = target: Isocitrate dehydrogenase [NADP] cytoplasmic (Homo sapiens, UniProt O75874, R132C); assay: Inhibition of IDH1 R132C mutant (unknown origin) assessed as reduction in NADPH consumption using alpha-KG as substrate incubated for 5 mins by diaphorase/resazurin-coupled system
[10] = Tmax in CD1 mouse plasma at 30 mg/kg, po measured up to 24 hrs by LC-MS/MS analysis; assay type: ADME, organism-based
Procedure, shortened: (§2)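 Fed male CD1 mice (6–8 weeks, ~25–30 g) given a single 30 mpk oral dose as a 3 mg/mL solution in 20% PEG300, 40% Solutol solution (30% w/w in water), 40% DI water. Plasma (heparin-Na, heart puncture) and whole brain taken from N=3 mice per time point, 15 min to 24 h. LC/MS/MS quantitation gave Tmax, Cmax and AUC.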

[11] = Drug level in human U87MG cells expressing IDH1 R132H mutation transfected in NCr mouse plasma at 30 mg/kg, po measured after 36 hrs by LC-MS/MS analysis; assay type: ADME, organism-based, U-87MG ATCC; details: read-out: Drug uptake
Procedure, shortened: (§3)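 Mice bearing subcutaneous U87MG glioblastoma cells carrying IDH1 R132H (1 x 10^7 cells/mouse) were staged at ~200 mg and randomized. Each received a single oral 30 mg/kg dose; vehicle was 10% NMP, 40% PEG300, 25% [30% Solutol in water], 25% DI water. K2EDTA blood and tumors were taken under isoflurane from 4 mice per group at 1–48 h. Drug was quantified by validated LC-MS/MS.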

[12] = Ratio of AUClast in plasma to brain in CD1 mouse at 30 mg/kg, po measured up to 24 hrs by LC-MS/MS analysis; assay type: ADME, organism-based; details: in vivo; procedure, shortened: as §2
[13] = Cmax in CD1 mouse plasma at 30 mg/kg, po measured up to 24 hrs by LC-MS/MS analysis; assay type: ADME, organism-based; design: route oral, dose 30 mg/kg, time <=24; procedure, shortened: as §2
[14] = Drug level in human U87MG cells expressing IDH1 R132H mutation transfected in NCr mouse plasma at 30 mg/kg, po measured after 24 hrs by LC-MS/MS analysis; assay type: ADME, organism-based, U-87MG ATCC; details: read-out: Drug uptake; procedure, shortened: as §3
[15] = Tmax in CD1 mouse brain at 30 mg/kg, po measured up to 24 hrs by LC-MS/MS analysis; assay type: ADME, organism-based; procedure, shortened: as §2
[16] = AUClast in CD1 mouse plasma at 30 mg/kg, po measured up to 24 hrs by LC-MS/MS analysis; assay type: ADME, organism-based; design: route oral, dose 30 mg/kg, time <=24; procedure, shortened: as §2
[17] = Drug level in human U87MG cells expressing IDH1 R132H mutation transfected in NCr mouse plasma at 30 mg/kg, po measured after 48 hrs by LC-MS/MS analysis; assay type: ADME, organism-based, U-87MG ATCC; details: read-out: Drug uptake; procedure, shortened: as §3
[18] = AUClast in CD1 mouse brain at 30 mg/kg, po measured up to 24 hrs by LC-MS/MS analysis; assay type: ADME, organism-based; details: in vivo; procedure, shortened: as §2
[19] = Cmax in CD1 mouse brain at 30 mg/kg, po measured up to 24 hrs by LC-MS/MS analysis; assay type: ADME, organism-based; design: route oral, dose 30 mg/kg, time <=24; procedure, shortened: as §2
[20] = Ratio of Cmax in plasma to brain in CD1 mouse at 30 mg/kg, po measured up to 24 hrs by LC-MS/MS analysis; assay type: ADME, organism-based; details: in vivo; procedure, shortened: as §2

Chain of Isocitrate dehydrogenase [NADP] cytoplasmic (Homo sapiens), O75874 [R132C] (O75874 whole entry R132C): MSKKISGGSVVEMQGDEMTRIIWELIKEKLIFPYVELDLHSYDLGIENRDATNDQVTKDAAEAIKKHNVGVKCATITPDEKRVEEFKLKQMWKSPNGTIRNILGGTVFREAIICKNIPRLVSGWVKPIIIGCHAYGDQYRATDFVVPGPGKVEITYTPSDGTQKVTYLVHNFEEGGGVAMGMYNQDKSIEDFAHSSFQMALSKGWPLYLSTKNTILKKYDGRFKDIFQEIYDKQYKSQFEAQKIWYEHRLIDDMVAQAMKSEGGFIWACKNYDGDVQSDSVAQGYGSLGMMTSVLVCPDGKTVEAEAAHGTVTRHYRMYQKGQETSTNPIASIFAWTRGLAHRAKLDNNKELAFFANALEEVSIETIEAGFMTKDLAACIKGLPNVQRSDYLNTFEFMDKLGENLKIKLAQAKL
Chain of Isocitrate dehydrogenase [NADP] cytoplasmic (Homo sapiens, UniProt O75874, R132C) (O75874 2-414 R132C limits assumed): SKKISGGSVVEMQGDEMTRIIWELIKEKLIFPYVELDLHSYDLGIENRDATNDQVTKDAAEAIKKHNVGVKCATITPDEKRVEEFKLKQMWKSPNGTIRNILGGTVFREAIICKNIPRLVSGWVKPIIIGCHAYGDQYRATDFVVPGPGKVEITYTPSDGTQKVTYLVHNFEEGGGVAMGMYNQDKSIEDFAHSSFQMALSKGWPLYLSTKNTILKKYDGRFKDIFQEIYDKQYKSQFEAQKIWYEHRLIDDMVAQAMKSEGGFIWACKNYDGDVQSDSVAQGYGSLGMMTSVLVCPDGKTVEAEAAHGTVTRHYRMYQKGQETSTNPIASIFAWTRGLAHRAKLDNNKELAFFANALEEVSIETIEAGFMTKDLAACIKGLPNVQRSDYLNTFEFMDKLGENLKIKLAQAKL
Chain of Isocitrate dehydrogenase [NADP] cytoplasmic (Homo sapiens), O75874 [R132H] (O75874 whole entry R132H): as the sequence (O75874 whole entry R132C) above, with C132H counted along it
Chain of Isocitrate dehydrogenase [NADP] cytoplasmic (Homo sapiens, UniProt O75874, R132H) (O75874 2-414 R132H limits assumed): as the sequence (O75874 2-414 R132C limits assumed) above, with C131H counted along it

| SMILES | inhibition [1] | Papp [2] | solubility kinetic at 6 h [3] | IC50 [4] | inhibition [5] | t1/2 [6] | Activity [7] | Activity [8] | IC50 [9] | other results |
| --- | --- | --- | --- | --- | --- | --- | --- | --- | --- | --- |
| CCc1cccc(CC)c1-n1c(CC2CCNC2)c(C(=O)N2CCNCC2)cc(-c2nc(-c3ccc(Cl)cc3)cs2)c1=O (stereo unspecified) | 81% | 240 nm/s | < 1 µg/mL | 10 µM | 52% | 7 min | – | – | – | – |
| CCc1cccc(CC)c1-n1c(CC(C)C)c(C(=O)N2CCNCC2)cc(-c2nc(-c3ccc(Cl)cc3)cs2)c1=O | 98% | 160 nm/s | < 1 µg/mL | 0.11 µM | 83% | 17 min | 33% | 12% | 0.12 µM | – |
| CCCc1c(C(=O)N2CCNCC2)cc(-c2nc(-c3ccc(Cl)cc3)cs2)c(=O)n1-c1c(CC)cccc1CC | 97% | 1340 nm/s | < 1 µg/mL | 0.075 µM | 82% | 27 min | – | – | 0.1 µM | – |
| CCc1cccc(CC)c1-n1c(C=C(C)C)c(C(=O)N2CCNCC2)cc(-c2nc(-c3ccc(Cl)cc3)cs2)c1=O | 101% | 2250 nm/s | < 1 µg/mL | 0.044 µM | 97% | 14 min | 13% | 16% | 0.058 µM | – |
| CCc1cccc(CC)c1-n1c(C=C(C)C)c(C(=O)N2C3CCC2CNC3)cc(-c2nc(-c3ccc(Cl)cc3)cs2)c1=O | – | 990 nm/s | < 1 µg/mL | 0.062 µM | – | 9 min | 32% | 18% | 0.047 µM | – |
| CCc1cccc(CC)c1-n1c(C=C(C)C)c(C(=O)N2CCNCC2C)cc(-c2nc(-c3ccc(Cl)cc3)cs2)c1=O (stereo unspecified) | – | 400 nm/s | < 1 µg/mL | 0.039 µM | – | 17 min | 14% | 11% | 0.053 µM | – |
| CCc1cccc(CC)c1-n1c(CC2CC2)c(C(=O)N2CCNCC2)cc(-c2nc(-c3ccc(Cl)cc3)cs2)c1=O | 107% | 430 nm/s | < 1 µg/mL | 0.055 µM | 96% | 17 min | – | – | 0.049 µM | – |
| CCc1cccc(CC)c1-n1c(C=C(C)C)c(C(=O)N2CCNC(C)C2)cc(-c2nc(-c3ccc(Cl)cc3)cs2)c1=O (stereo unspecified) | – | – | – | 0.044 µM | – | – | 11% | 8% | 0.046 µM | – |
| CCc1cccc(CC)c1-n1c(C=C(C)C)c(C(=O)N2CCNC(C(=O)O)C2)cc(-c2nc(-c3ccc(Cl)cc3)cs2)c1=O (stereo unspecified) | – | < 10 nm/s | 16 µg/mL (≈ 25.3 µM) | 0.055 µM | – | 23 min | 29% | 10% | 0.064 µM | – |
| CCc1ccc(OC)cc1-n1c(C=C(C)C)c(C(=O)N2CCNCC2)cc(-c2nc(-c3ccc(Cl)cc3)cs2)c1=O | – | 5490 nm/s | < 1 µg/mL | 0.114 µM | – | > 30 min | 40% | 19% | 0.075 µM | – |
| CCc1ccc(Cl)cc1-n1c(C=C(C)C)c(C(=O)N2CCNCC2)cc(-c2nc(-c3ccc(Cl)cc3)cs2)c1=O | – | – | < 1 µg/mL | – | – | > 30 min | 5.9% | 4.1% | – | Tmax [10]: 240 min; concentration at 36 h [11]: 7.2 µM; Ratio AUC [12]: 3.52; Cmax [13]: 2.01 µg/mL; concentration at 24 h [14]: 9.5 µM; Tmax [15]: 360 min; AUC(0-t) at 24 h [16]: 24.4 µg·h/mL; concentration at 48 h [17]: 6.8 µM; permeability [2]: 255 10^-6 cm/s and 434 10^-6 cm/s; AUClast [18]: 7000 ng·h/g; Cmax [19]: 595 ng/g; Ratio [20]: 3.68 |
| CCc1cccc(CC)c1-n1c(C=C(C)C)c(C(=O)N2C[C@H]3CC[C@@H](C2)N3)cc(-c2nc(-c3ccc(Cl)cc3)cs2)c1=O | – | 890 nm/s | < 1 µg/mL | 0.094 µM | – | > 30 min | 11% | 10% | 0.06 µM | – |
| CCc1cccc(CC)c1-n1c(C)c(C(=O)NCCN)cc(-c2nc(-c3ccc(Cl)cc3)cs2)c1=O | 97% | – | – | 0.38 µM | 89% | – | – | – | 2 µM | – |
| CCc1cccc(CC)c1-n1c(CCC(F)(F)F)c(C(=O)N2CCNCC2)cc(-c2nc(-c3ccc(Cl)cc3)cs2)c1=O | 101% | – | – | 0.24 µM | 82% | – | – | – | 0.6 µM | – |
| CCc1cccc(CC)c1-n1c(CCOC)c(C(=O)N2CCNCC2)cc(-c2nc(-c3ccc(Cl)cc3)cs2)c1=O | 102% | – | – | 0.14 µM | 92% | – | – | – | 0.34 µM | – |
| COc1ccc(OC)c(-n2c3c(cc(-c4nc(-c5ccc(Cl)cc5)cs4)c2=O)C(=O)CC(C)(C)C3)c1 | 84% | – | – | 1.6 µM | 85% | – | – | – | 1 µM | – |
| CCc1cccc(CC)c1-n1c(CC2CCOCC2)c(C(=O)N2CCNCC2)cc(-c2nc(-c3ccc(Cl)cc3)cs2)c1=O | 93% | – | – | 1.1 µM | 79% | – | – | – | 0.98 µM | – |
| CCc1cccc(CC)c1-n1c(C=C(C)C)c(C(=O)N2CCNC(=O)C2)cc(-c2nc(-c3ccc(Cl)cc3)cs2)c1=O | – | 2750 nm/s | < 1 µg/mL | 0.035 µM | – | 2 min | 23% | 13% | 0.039 µM | – |
| CCc1cccc(CC)c1-n1c(C=C(C)C)c(C(=O)N2CCNC3(CC3)C2)cc(-c2nc(-c3ccc(Cl)cc3)cs2)c1=O | – | 480 nm/s | < 1 µg/mL | 0.078 µM | – | 12 min | 17% | 14% | 0.048 µM | – |
| CCc1cccc(CC)c1-n1c(C)c(C(=O)N2CCOCC2)cc(-c2nc(-c3ccc(Cl)cc3)cs2)c1=O | 82% | – | – | 4.2 µM | 71% | – | – | – | 4.1 µM | – |
